CHO parental Ca: signal in parental CHO cells, OX1R antagonist counter-screen | inhibition, % at 5.6 µM | 0.63% of 330,000 active | AID 463079 | parental CHO-K1, ATP-induced calcium, Fluo-8 fluorescence;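 active = inhibition above that plate's mean sample inhibition plus 3 SD, cut at about 26% in these data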;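 also: 0% = ATP-challenged DMSO wells and 100% = DMSO wells without ATP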
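Material: Parental CHO cells | Reagent: ATP | Compound dosing: Single nominal dose of 5.6 µM per compound | Detection: Intracellular calcium via Fluo-8 no-wash fluorescent dye | Read-out: % inhibition of ATP-induced calcium mobilization | Benchmarks: Low control ATP plus DMSO, high control DMSO only | Replicates: Singlicate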
GPR7 antag: blocks human GPR7 receptor signaling; P48145; GPR7-expressing cells, fluorescence antagonist assay; inhibition, % at 4.4 µM; 1.1% of 290,000 active; in the data active = inhibition above about 16%, passing the limit was not always enough;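 also: cells stimulated with the agonist NPW; 0% = agonist with vehicle and 100% = vehicle without agonist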
Target sequence (P48145 whole entry, looked up): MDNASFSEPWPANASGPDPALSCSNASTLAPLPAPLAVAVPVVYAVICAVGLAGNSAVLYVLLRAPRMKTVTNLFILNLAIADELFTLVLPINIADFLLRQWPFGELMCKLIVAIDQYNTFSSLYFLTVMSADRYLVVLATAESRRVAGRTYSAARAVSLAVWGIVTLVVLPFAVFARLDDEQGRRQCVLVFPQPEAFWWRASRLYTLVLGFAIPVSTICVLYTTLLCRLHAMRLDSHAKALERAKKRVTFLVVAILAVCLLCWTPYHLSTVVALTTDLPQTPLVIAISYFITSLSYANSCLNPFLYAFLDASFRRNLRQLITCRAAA
OX1R antag-1: antagonists of human orexin 1 receptor (OX1R). O43613. OX1R-expressing cells, FRET antagonist read-out. inhibition, % at 6.6 µM. 1.8% of 330,000 active. AID 485270; in the data active = inhibition mostly above about 38%, no sharp cut-off; inactive = mostly below about 40%;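 also: 0% = agonist challenge alone and 100% = reference antagonist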
TAAR1 agonist: human TAAR1 agonism | Q96RJ0 | CHO RD-HGA16 TAAR1, Fluo-8 calcium fluorescence; vehicle wells 0%, saturating PEA agonist 100% | activation, % at 3 µM | 0.99% of 360,000 active;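 active = activation above the mean activation of all test compounds in the run plus 3 SD, cut at about 38% in these data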
Target sequence (Q96RJ0 whole entry, looked up): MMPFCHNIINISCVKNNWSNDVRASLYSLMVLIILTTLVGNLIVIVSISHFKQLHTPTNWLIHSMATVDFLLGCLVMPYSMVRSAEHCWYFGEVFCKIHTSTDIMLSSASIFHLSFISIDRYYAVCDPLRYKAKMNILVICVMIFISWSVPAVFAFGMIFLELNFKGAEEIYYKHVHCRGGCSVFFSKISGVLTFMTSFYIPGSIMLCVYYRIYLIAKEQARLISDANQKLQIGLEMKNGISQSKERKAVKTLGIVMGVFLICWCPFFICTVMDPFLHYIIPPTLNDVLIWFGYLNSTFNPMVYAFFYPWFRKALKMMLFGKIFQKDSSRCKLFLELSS
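Benchmarks: low control DMSO, high control PEA (EC100); System: CHO RD-HGA16 cells carrying human TAAR1 plus Gα16; Detection: Fluo-8 fluorescence, 5 s baseline then 140 s kinetic read; Schedule: 17-24 h plating, Fluo-8 75 min 37 °C, 30 min RT; Read-out basis: % activation from peak over basal fluorescence ratio, DMSO-to-PEA scaled.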
TAAR1 antag: human TAAR1 antagonism; Q96RJ0; CHO RD-HGA16 TAAR1, Fluo-8 calcium fluorescence, antagonist; inhibition, % at 3 µM; 1.5% of 360,000 active;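 active = inhibition above a per-plate cutoff, the mean inhibition of test compounds on that plate plus 3 SD, cut at about 49% in these data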;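 also: 0% = DMSO plus EC80 beta-PEA response and 100% = DMSO alone without agonist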
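Material: RD-HGA16 CHO cells with stable hTAAR1 and Gα16; Dosing: single nominal final test compound concentration of 3 µM; Schedule: seeding 17-24 h prior, 75-min 37 °C, 30-min RT dye loading; Detection: kinetic Fluo-8 calcium fluorescence measurement; Measure: % inhibition from peak post-agonist over basal fluorescence ratio; Benchmarks: vehicle and agonist controls.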
OX1R antag-2: antagonists of human orexin 1 receptor; O43613; CHO/OX1R cells, Fluo-8 calcium fluorescence, orexin A; 0.43% of 330,000 active; inhibition, % at 5 µM;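 active = inhibition above its plate's threshold, mean inhibition of all tested compounds on the plate plus 3 SD, cut at about 37% in these data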;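 also: 0% = orexin A challenge wells and 100% = SB-334867-A antagonist wells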
Numbers without * were called inactive; · = no result given. Hits are enriched below; roughly 4.5% of the tested compounds scored in any of these assays.

SMILES	CHO parental Ca	GPR7 antag	OX1R antag-1	TAAR1 agonist	TAAR1 antag	OX1R antag-2
O=C(CSc1nnc(Cc2ccccc2)n1-c1ccccc1)NNC(=O)Cc1ccccc1	-13.3	1.7	57.3*	23.9	-12.1	-15.9
CCC(C)Sc1ccc(-c2nc3ccccn3c2NCc2ccccc2)cc1OC (centres undefined)	-9.1	·	15.5	·	·	4.8
O=c1cc(-c2ccc(O)cc2)oc2c1ccc1ccccc12	-3.4	·	44.3*	7.3	13.3	-5.1
O=C1C(Cl)=C(NCCN2CCOCC2)C(=O)c2ccccc21	2.2	-6.2	61.4*	32.6	18.9	1.1
Cn1c(CNC(=O)c2ccc3c(c2)OCO3)nnc1SCC(=O)Nc1ccccc1F	-13.6	-5.5	24.7	-1.9	-4.2	-23.2
CC(C)Oc1cccc(-c2cc(C(=O)N3CCN(S(C)(=O)=O)CC3)c3ccccc3n2)c1	-16.3	-6.2	25.8	18.8	43.4	-40.4
CC(O)CNc1cc(N)c([N+](=O)[O-])cc1[N+](=O)[O-] (centres undefined)	-0.9	-3.3	72.5*	-0.1	7.0	3.1
CCc1c(C(=O)NCCc2ccc(OC)c(OC)c2)[nH]c(C)c1C(C)=O	-10.9	-8.7	4.7	6.5	4.6	-14.7
N#CC1=C(N)NC(SCc2ccc(Br)cc2)=C(C#N)C12CCCCC2	45.4*	3.7	19.0	22.0	26.9	4.5
COc1cc(/C=C/C(=O)OCC(=O)N2CC(C)OC(C)C2)ccc1OCC#N (centres undefined)	·	·	·	2.4	-9.9	·
CCOC(=O)/C(=C\c1ccc(Cl)cc1)c1nc2sc(C)c(C)c2c(=O)[nH]1	-12.3	-1.5	1.0	14.2	91.8*	-21.3
CCCCNC(=O)C1CCC(CNS(=O)(=O)c2cccc3nsnc23)CC1 (centres undefined)	-11.2	-9.6	40.8	11.0	-23.1	-8.3
CN1/C(=C\C(=O)c2ccco2)C(C)(C)c2ccccc21	70.9*	24.1	32.6	1.8	57.5*	21.4
O=c1[nH]c(-[n+]2ccccc2)c(/C=N/N=C(\[O-])c2ccccc2)s1	-6.2	-8.3	41.4*	4.4	-49.5	-9.7
C=CC[C@@H](CC(=O)N(CCO)Cc1ccccc1)C(=O)N[C@@H](COC(=O)[C@H](CC=C)CC(=O)OC(C)(C)C)Cc1c[nH]c2ccccc12	-17.8	·	7.9	8.7	25.4	-10.2
O=c1oc2ccccc2cc1-c1nc(-c2cccs2)cs1	-30.4	-12.4	50.7*	2.9	13.9	3.4
COc1cccc(/C=C/C(=O)Nc2cccc(C(C)=O)c2)c1OC	-8.8	-6.9	15.1	19.6	6.1	-19.8
COc1ccc(CC(=O)Nc2ccc(-c3nnc(-c4ccccc4)o3)cc2)cc1OC	-11.0	-1.2	10.0	·	·	-6.9
Cc1ccccc1OCC(O)Cn1c2ccccc2c2ccccc21 (centres undefined)	-18.7	-14.1	7.6	-1.0	7.4	-29.4
CN(C)S(=O)(=O)c1ccc(Cl)c(NC(=O)COC(=O)c2cc(-c3ccccc3)nc3ccccc23)c1	-5.3	-6.7	10.6	3.6	51.9*	-2.8
Cc1ccccc1N1C(=O)c2ccccc2N2C(=O)c3ccccc3C12 (centres undefined)	-1.7	5.0	22.9	-1.1	-11.4	-7.6
O=C(COC(=O)/C=C/c1ccc(F)cc1)NC1CCS(=O)(=O)C1 (centres undefined)	·	·	·	0.9	3.1	·
COC(=O)c1cc2c(c3c4ccccc4n(S(=O)(=O)c4ccccc4)c13)C(=O)N(Cc1ccc(C(F)(F)F)cc1)C2	·	·	·	0.1	-20.2	·
CC(=O)c1c(C)[nH]c(C(=O)COC(=O)C2(C)CC2(Cl)Cl)c1C (centres undefined)	-6.3	·	5.8	17.0	55.8*	15.6
COc1ccc(CNC(=O)COC(=O)/C=C/c2cccs2)cc1	-13.9	4.0	7.5	3.3	-20.0	-27.0
SMILES	CHO parental Ca	GPR7 antag	OX1R antag-1	TAAR1 agonist	TAAR1 antag	OX1R antag-2
Cc1ccc(-c2nc(NC(=O)c3nn(C)cc3[N+](=O)[O-])sc2C)cc1	2.9	-1.3	12.9	0.1	0.0	3.7
COc1ccc(OC)c(C=C2CCc3ccccc3C2=O)c1	·	·	·	-1.9	-3.8	·
Cc1ccc(Oc2ncccc2N)c2c1CCC2	-21.1	18.6*	16.7	0.2	-5.4	-7.7
Cc1ccc(NC(=O)OCc2cccs2)cc1	-3.5	-2.2	7.3	·	·	-13.3
CCC(O)C1CCN(C(=O)c2cc(COc3ccc4ncccc4c3)on2)CC1 (centres undefined)	31.4*	12.7	30.3	9.5	4.1	12.1
COc1ccc(C(=O)c2[nH]c(N)c(C(=O)NCCc3c[nH]c4ccccc34)c2-c2ccc(Cl)c(F)c2)cc1	·	·	·	8.8	4.8	·
COC(=O)C1=C(C)N(C)C(=NCc2ccc3c(c2)OCO3)NC1c1ccc(Cl)cc1 (centres undefined)	·	·	·	5.3	7.9	·
CC(=O)C1=C(C)N(Cc2ccc(F)cc2)C(=S)NC1c1ccccc1 (centres undefined)	·	·	·	-0.8	36.7	·
COC(=O)[C@]12C[C@H](CC(=O)NCc3cccc4ccccc34)C(=O)N(Cc3ccccc3)C1=C[C@H](C1CCCC1)O[C@@H]2C	·	·	·	-0.4	-14.7	·
O=C(NNC(=O)c1ccccc1-n1cccc1)c1cccnc1	·	·	·	2.6	-10.1	·
CC(CNC(=O)c1cc(COc2ccc3ncccc3c2)on1)c1ccccc1 (centres undefined)	58.4*	3.2	57.3*	16.4	32.2	32.9
COc1ccc(-n2ncc(C(C)NS(=O)(=O)c3cccs3)c2C)cc1 (centres undefined)	-13.7	7.9	25.5	3.4	5.9	-17.0
CCOC(=O)c1cc2c(C)n(-c3ccc(C)cc3)c(C)c2ccc1=O	-7.6	-10.4	40.5*	-0.5	1.7	-12.7
Cc1ccc([C@H]2C(C(=O)O)=CC[C@@H](c3ccc(C)cc3)N2S(=O)(=O)c2ccccc2C)cc1	-18.8	·	45.4*	0.5	-0.6	0.2
O=C1C(NS(=O)(=O)c2ccc(Br)cc2)=C(N2CCCCC2)C(=O)c2ccccc21	-28.8	-18.9	53.0*	-4.0	-23.4	-34.5
CCc1ccc(O)c(CNCCNCc2cc(CC)ccc2O)c1	-1.7	·	4.3	41.9*	23.9	-6.0
O=C(Nc1nc(-c2cccs2)cs1)c1cc2ccccc2oc1=O	·	-4.8	·	·	·	·
CN(C)CCCNc1nc(-c2ccccc2)c2c(c1C#N)CC(C)(C)OC2	-7.2	-0.5	12.9	-3.6	0.3	-24.6
Cc1cc(C)n2nc(SCc3cccc(S(=O)(=O)N(C)C)c3)nc2n1	8.1	-10.1	13.9	5.4	0.7	-10.4
OC(CNC1Cc2ccccc2C1)COc1ccc(Cl)cc1 (centres undefined)	-11.9	-0.8	30.0	8.9	8.3	-24.8
N=c1c(C(=O)NCC2CCCO2)cc2c(=O)n3ccccc3nc2n1Cc1cccnc1 (centres undefined)	2.1	-4.7	73.0*	0.3	-0.5	-2.6

Compound activity: PubChem BioAssay, The Scripps Research Institute Molecular Screening Center
